TDP2 absorb: human TDP2 enzyme inhibitors, primary screen, biochemical, epi absorbance, recombinant enzyme; 370,000 tested, 0.34% active; T5PNP hydrolysis, p-nitrophenol absorbance 415 nm; inhibition, % at 12.8 µM; AID 720702, 2013; Tyrosyl-DNA phosphodiesterase 2 (Homo sapiens), O95551;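 active means inhibition above the mean of all tested compounds plus 3 SD, set per campaign, cut at about 25% in these data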
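Assay system: Recombinant human TDP2 | Quantity: 120 nM TDP2 per well | Incubation: 2 h at 37 °C | Signal: Epi absorbance | Evaluation: Percent inhibition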
Tn7 DDE FP: inhibitors of Tn7 peptide binding to fibrin DD(E), primary screen, biochemical, fluorescence polarization, human fibrin, Tn7 probe; inhibition, % at 8.3 µM; FP displacement of FITC-Tn7 peptide from fibrin DD(E); 0% = median of compound wells per plate; 370,000 tested, 0.13% active;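 active means inhibition above the mean of compounds falling within the control limits plus 3 SD of them, cut at about 14% in these data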
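Assay system: Fibrin-DD(E) protein isolated from polymerized human fibrin clots; read-out basis: percent inhibition; medium: Tris/NaCl/CaCl2 buffer, pH 7.8; signal: FP measurement; incubation: 10 min plus 3 h, room temperature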
LEDGF integ inh: blockers of LEDGF/p75-dependent integrase strand transfer – biochemical, TR-FRET, high throughput, primary screen. inhibition, % at 3.7 µM. TR-FRET IN-LEDGF/p75 DNA integration, Eu/Cy5. 370,000 tested, 0.64% active. HIV-1 integrase (with human LEDGF/p75);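 active means inhibition above the screen-wide mean plus 3 SD, cut at about 13% in these data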;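 further: signal is the Cy5 over europium emission ratio at 671 and 618 nm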
MBD2 inh: inhibitors of MBD2 binding to methylated DNA, primary screen, biochemical, TR-FRET, DNA-binding domain, human | Methyl-CpG-binding domain protein 2 (Homo sapiens), Q9UBB5 | MBD2 binding to methylated oligonucleotide | inhibition, % at 4.4 µM | 370,000 tested, 0.31% active | AID 686964, 2013; in the data active means inhibition above about 13%
UHRF1 MBD2 ctr: UHRF1 methylated DNA binding inhibitors, primary screen, counter-screen for MBD2 inhibitor project, biochemical, TR-FRET, human UHRF1, single concentration | inhibition, % at 4.4 µM | E3 ubiquitin-protein ligase UHRF1 (Homo sapiens), Q96T88 | 370,000 tested, 0.75% active | UHRF1 binding to methylated oligo; in the data active means inhibition above about 21%;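 further: UHRF1 SRA domain binding a hemimethylated CpG hairpin DNA probe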
Target sequence (Q96T88 whole entry, looked up, the tested form may be a part): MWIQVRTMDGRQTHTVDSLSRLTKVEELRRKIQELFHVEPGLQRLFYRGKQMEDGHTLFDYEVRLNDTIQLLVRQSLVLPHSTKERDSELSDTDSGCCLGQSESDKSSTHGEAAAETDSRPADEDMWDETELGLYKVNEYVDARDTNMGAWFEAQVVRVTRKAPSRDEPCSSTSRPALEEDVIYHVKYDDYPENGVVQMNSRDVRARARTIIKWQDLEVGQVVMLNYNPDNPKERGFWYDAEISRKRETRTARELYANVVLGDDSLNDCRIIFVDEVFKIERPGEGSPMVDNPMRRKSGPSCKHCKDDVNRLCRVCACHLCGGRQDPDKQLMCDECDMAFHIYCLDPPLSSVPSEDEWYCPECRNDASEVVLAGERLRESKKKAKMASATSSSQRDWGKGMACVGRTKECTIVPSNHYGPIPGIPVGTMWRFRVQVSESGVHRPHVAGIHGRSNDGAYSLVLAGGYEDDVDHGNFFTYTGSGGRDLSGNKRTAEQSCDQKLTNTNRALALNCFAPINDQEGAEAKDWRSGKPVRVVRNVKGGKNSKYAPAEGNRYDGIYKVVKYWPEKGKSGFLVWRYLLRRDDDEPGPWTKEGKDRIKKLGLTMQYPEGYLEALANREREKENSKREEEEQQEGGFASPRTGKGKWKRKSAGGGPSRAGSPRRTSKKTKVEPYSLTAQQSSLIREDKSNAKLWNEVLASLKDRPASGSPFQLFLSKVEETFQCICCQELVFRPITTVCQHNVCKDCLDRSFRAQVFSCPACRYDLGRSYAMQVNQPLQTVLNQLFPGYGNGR
DDE Tn6 FP inh: inhibitors of Tn6 peptide binding to fibrin DD(E), primary screen, biochemical, fluorescence polarization, human fibrin, Tn6 probe; inhibition, % at 8.3 µM; Fibrinogen beta chain (Homo sapiens), P02675; 370,000 tested, 0.21% active; Fibrin DD(E) TRITC-Tn6 fluorescence polarization displacement; AID 720509, 2013;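 active means inhibition above a per-campaign cutoff: mean of compounds within control limits plus 3 SD, cut at about 15% in these data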
Numbers stand for hits; . = inactive. Rows were chosen to be rich in hits. Some 1.9% of all compounds tested hit in one or more screens of this group.

SMILES	TDP2 absorb	Tn7 DDE FP	LEDGF integ inh	MBD2 inh	UHRF1 MBD2 ctr	DDE Tn6 FP inh
Cc1cccc(C)c1NC(=O)C1(C)CCC(=O)N1c1cc(C(C)(C)C)nn1C (centres undefined)	.	.	.	.	22	.
Nc1nc2c(ncn2[C@@H]2O[C@H](C(=O)N[C@H](Cc3ccccc3)C(=O)O)[C@@H](O)[C@H]2O)c(=O)[nH]1	.	.	.	.	.	.
CCOC(=O)c1c(-c2ccccc2)c2cc(OC)ccc2n1CCCN(C)C	.	.	.	.	26	.
O=C(C1CCCN1S(=O)(=O)c1ccc(Br)s1)N1CCc2ccccc2C1 (centres undefined)	.	.	.	.	.	.
CSc1n[nH]c(-c2cccs2)n1	.	.	.	.	.	.
C=CCN1C(=O)c2n[nH]c(C(C)C)c2C1c1ccccc1 (centres undefined)	.	.	.	.	.	.
CN(C)c1cccc(CNC(=O)c2ccc3nc([C@@H]4O[C@H](CO)[C@H](O)[C@H](O)[C@H]4O)[nH]c3c2)c1	.	.	.	.	81	.
Fc1ccc(C2=Nc3cccc4cccc(c34)N2)cc1	.	.	.	.	.	.
N#Cc1ccc(Cn2ccc3ccc(-c4ccc5ccn(C(=O)C6CCC6)c5c4)cc32)cc1	.	.	.	.	.	.
O=C(NCCCn1ccnc1)/C(=C/c1ccccc1)NC(=O)c1ccccc1	.	.	.	.	25	.
COc1ccccc1NC(=O)CSc1nnc(CCC(=O)Nc2ccccc2F)n1C	.	.	.	.	21	.
O=C(N/N=C\c1ccc(F)cc1)c1ccc(F)cc1	.	.	.	.	.	.
Brc1ccc2nc(-c3ccco3)c(CC3CCCCC3)n2c1	.	.	16	.	.	.
O=C(c1cccn2c(=O)c3ccccc3nc12)N1CCN(c2ccccn2)CC1	.	.	.	.	.	.
COc1ccccc1/C=C/C=N/NC(=O)Cc1cccn1C	.	.	.	.	.	.
Cc1ccc(NC(=O)N/C=C/c2ccco2)cc1	.	.	14	.	.	.
Cc1cccc(C)c1NC(=O)CN(C1CCCCC1)S(C)(=O)=O	.	.	.	.	28	.
CC(=O)C1=C(C)N(Cc2ccc(F)cc2)C(=S)NC1c1cccc(F)c1 (centres undefined)	.	.	.	.	.	.
C[C@H]1C2CC(OC(=O)Nc3ccc(C(F)(F)F)cc3)C(C2)[C@H]2CCCCN21 (some centres undefined)	.	.	.	.	.	.
COC(=O)c1cc2c(c3c4cc(F)ccc4n(S(=O)(=O)c4ccc(C)cc4)c13)C(=O)N(Cc1ccccc1OC)C2	.	.	.	.	.	.
O=C1CCCC/C1=C/Nc1cccc(C(F)(F)F)c1	.	.	.	.	24	.
COc1ccc(CCCNC(=O)C2CCC(=O)N(Cc3ccc(Cl)cc3)C2)cc1 (centres undefined)	.	.	.	.	26	.
CCOc1ccc(-n2c(SCC(=O)Nc3cccc4ccccc34)nnc2-c2cccs2)cc1	.	.	.	.	.	.
C[C@@H]1CN([C@H](C)CO)S(=O)(=O)c2ccc(Br)cc2O[C@@H]1CN(C)Cc1ccc(-c2ccccc2)cc1	.	.	.	.	21	.
Cc1ccc(Cc2c(-c3cccc(Br)c3)nc3c4ccccc4ccn23)cc1	.	.	.	.	.	.
SMILES	TDP2 absorb	Tn7 DDE FP	LEDGF integ inh	MBD2 inh	UHRF1 MBD2 ctr	DDE Tn6 FP inh
Cc1ccc2nc(-c3ccc(Cl)cc3)c(CC3CCCCC3)n2c1	.	.	.	.	21	.
O=C(COC(=O)c1cncc(Br)c1)NCc1ccc(F)cc1	.	.	.	.	.	.
CN1CCc2c(sc3c2C(=O)NC(c2ccccn2)N3)C1 (centres undefined)	.	.	.	.	.	28
CC(=O)NC(Cc1ccccc1)P(=O)(O)O (centres undefined)	.	.	.	.	.	.
COC(=O)CCC(=O)OC1(C)C(=O)C=C2C=C3CCCN3C=C2C1=O (centres undefined)	.	.	.	.	.	.
Cc1n[nH]c(C)c1CCC(=O)N/N=C/C=C/c1ccccc1	.	.	.	.	88	.
Cn1c(N)c(C(=O)CCc2ccccc2)c(=O)n(C)c1=O	.	.	.	.	.	.
Clc1ccc(-c2nc3ccc(Br)cn3c2Cc2ccccc2)cc1	.	.	.	.	.	.
O=C(CN1CCN(c2ccccn2)CC1)NC1CCCC1	.	.	.	.	24	.
CC(C)COC(=O)c1ccccc1OC(=O)c1ccncc1	.	.	.	.	25	.
CCC(C)CNC(=O)CSc1nnc(-c2cccnc2)n1C1CCCCC1 (centres undefined)	.	.	.	.	.	.
CCOC(=O)c1cc(-c2ccccc2)sc1NC(=O)CN1C(=O)NC(CC)(c2ccc(F)cc2)C1=O (centres undefined)	.	.	.	.	24	.
COc1ccc(CNC(=O)c2sc(=O)n(Cc3cc(C(C)=O)ccc3OC)c2C)cc1	.	.	.	.	22.3	.
COc1ccc(Cl)cc1Cn1c(C)c(C(=O)NCc2ccc3c(c2)OCCO3)sc1=O	.	.	.	.	43.3	.
COc1ccccc1-c1cnc(C(O)c2cc(Cl)cc(Cl)c2)[nH]1 (centres undefined)	.	.	.	.	22	.
COC(=O)[C@]12C[C@H](CC(=O)N3CCSCC3)C(=O)N(CCc3ccc(OC)c(OC)c3)C1=C[C@H](C(C)C)O[C@@H]2C1CC1	.	.	.	.	.	.
CCOc1cc(C(=O)NC)cc(Br)c1OC	.	.	.	.	.	.
C[C@H]1CN([C@@H](C)CO)S(=O)(=O)c2ccc(Br)cc2O[C@H]1CN(C)C(=O)c1cccnc1	.	.	.	.	24	.
COc1ccc(/C=N/NC(=O)c2ccc(N(C)S(=O)(=O)c3ccccc3)cc2)c(OC)c1	.	.	.	.	32	.
CCN(CC(=O)Nc1ccc(OC)cc1)C(=O)c1ccc(NS(=O)(=O)c2ccc(C(C)=O)cc2)cc1	.	.	.	.	23	.
COCc1cc(N2CCN(C(=O)OC(C)(C)C)C[C@H]2C)ccc1N1CCS(=O)(=O)CC1	.	.	.	.	.	.
